The target in assay [1] is PI3-kinase p110-delta/p85-alpha (Homo sapiens, UniProt O00329). Description: Inhibition of recombinant human full length His-tagged p110delta/p85alpha expressed in baculovirus expression system measured after 60 mins in presence of ATP by ATP-competitive binding assay. In outline:
(§1)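 SelectScreen ATP-competitive assay using 10-point titration with 1 μM top final compound concentration. Kinase, substrate and ATP mixed in 30 mM HEPES buffer and reacted 60 min. IC50 taken as the mean of three independent experiments.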

In a further assay the test system is MOLT-4. Description: Antiproliferative activity against human MOLT-4 cells assessed as cell viability at 20 uM by CellTiter-Glo luminescent cell viability assay (reference value: 100%). It counts as functional. Particulars: read-out: Activity. (ATP-based viability assays read luminescence as a measure of living cells.)
The target in assay [2] is Phosphatidylinositol 4,5-bisphosphate 3-kinase catalytic subunit gamma isoform (Homo sapiens, UniProt P48736). Description: Inhibition of recombinant human full length His-tagged p110gamma expressed in baculovirus expression system measured after 60 mins in presence of ATP by ATP-competitive binding assay. An outline of the steps: as §1
Phosphatidylinositol 4,5-bisphosphate 3-kinase catalytic subunit gamma isoform, sequence (P48736 whole entry, canonical isoform): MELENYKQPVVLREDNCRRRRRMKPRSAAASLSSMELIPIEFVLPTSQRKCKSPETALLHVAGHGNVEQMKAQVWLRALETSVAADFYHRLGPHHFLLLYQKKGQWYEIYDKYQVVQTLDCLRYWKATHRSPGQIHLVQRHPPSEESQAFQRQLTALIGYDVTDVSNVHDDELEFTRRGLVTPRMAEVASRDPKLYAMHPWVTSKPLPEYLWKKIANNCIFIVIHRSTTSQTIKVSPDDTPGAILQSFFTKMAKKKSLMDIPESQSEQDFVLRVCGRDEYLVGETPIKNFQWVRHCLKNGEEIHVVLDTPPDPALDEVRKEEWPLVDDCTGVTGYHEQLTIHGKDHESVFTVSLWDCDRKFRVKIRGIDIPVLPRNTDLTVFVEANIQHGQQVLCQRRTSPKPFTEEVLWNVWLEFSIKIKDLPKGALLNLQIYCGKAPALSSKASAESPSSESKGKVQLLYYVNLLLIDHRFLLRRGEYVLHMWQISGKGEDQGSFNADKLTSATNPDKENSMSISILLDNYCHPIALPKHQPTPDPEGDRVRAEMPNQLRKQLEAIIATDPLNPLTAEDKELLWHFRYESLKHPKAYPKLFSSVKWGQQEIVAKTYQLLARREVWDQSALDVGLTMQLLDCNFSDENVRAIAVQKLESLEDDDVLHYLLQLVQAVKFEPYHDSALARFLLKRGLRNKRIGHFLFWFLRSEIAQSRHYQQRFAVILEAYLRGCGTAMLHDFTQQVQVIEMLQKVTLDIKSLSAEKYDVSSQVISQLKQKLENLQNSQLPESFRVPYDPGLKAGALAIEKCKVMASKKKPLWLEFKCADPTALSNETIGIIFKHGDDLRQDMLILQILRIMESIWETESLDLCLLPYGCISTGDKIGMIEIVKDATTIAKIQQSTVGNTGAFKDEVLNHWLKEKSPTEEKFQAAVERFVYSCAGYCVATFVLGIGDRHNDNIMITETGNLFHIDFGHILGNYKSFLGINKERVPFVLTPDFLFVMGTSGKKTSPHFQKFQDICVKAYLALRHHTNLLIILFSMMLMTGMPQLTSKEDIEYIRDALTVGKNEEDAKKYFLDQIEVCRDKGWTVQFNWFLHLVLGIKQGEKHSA
The next assay deals with SU-DHL-5. Kind of assay: Antiproliferative activity against human SU-DHL-5 cells assessed as cell viability at 10 uM by CellTiter-Glo luminescent cell viability assay (reference value: 100%). Format: functional. The settings on record: read-out: Activity.
The target in assay [3] is Phosphatidylinositol 4,5-bisphosphate 3-kinase catalytic subunit beta isoform (Homo sapiens, UniProt P42338). Kind of assay: Inhibition of recombinant human full length His-tagged p110beta expressed in baculovirus expression system measured after 60 mins in presence of ATP by ATP-competitive binding assay. An outline of the steps:
as §1

The target in assay [4] is PI3-kinase p110-alpha/p85-alpha (Homo sapiens, UniProt P42336). Kind of assay: Inhibition of recombinant human full length N-terminal His-tagged p110alpha/p85alpha expressed in baculovirus expression system measured after 60 mins in presence of ATP by ATP-competitive binding assay. In outline:
as §1

For the next assay, the species on record is Homo sapiens. Kind of assay: Selectivity ratio of IC50 for recombinant human full length His-tagged p110gamma expressed in baculovirus expression system to IC50 for recombinant human full length His-tagged p110delta/p85alpha expressed in baculovirus expression system.

Phosphatidylinositol 4,5-bisphosphate 3-kinase catalytic subunit beta isoform, sequence (P42338 whole entry, canonical isoform): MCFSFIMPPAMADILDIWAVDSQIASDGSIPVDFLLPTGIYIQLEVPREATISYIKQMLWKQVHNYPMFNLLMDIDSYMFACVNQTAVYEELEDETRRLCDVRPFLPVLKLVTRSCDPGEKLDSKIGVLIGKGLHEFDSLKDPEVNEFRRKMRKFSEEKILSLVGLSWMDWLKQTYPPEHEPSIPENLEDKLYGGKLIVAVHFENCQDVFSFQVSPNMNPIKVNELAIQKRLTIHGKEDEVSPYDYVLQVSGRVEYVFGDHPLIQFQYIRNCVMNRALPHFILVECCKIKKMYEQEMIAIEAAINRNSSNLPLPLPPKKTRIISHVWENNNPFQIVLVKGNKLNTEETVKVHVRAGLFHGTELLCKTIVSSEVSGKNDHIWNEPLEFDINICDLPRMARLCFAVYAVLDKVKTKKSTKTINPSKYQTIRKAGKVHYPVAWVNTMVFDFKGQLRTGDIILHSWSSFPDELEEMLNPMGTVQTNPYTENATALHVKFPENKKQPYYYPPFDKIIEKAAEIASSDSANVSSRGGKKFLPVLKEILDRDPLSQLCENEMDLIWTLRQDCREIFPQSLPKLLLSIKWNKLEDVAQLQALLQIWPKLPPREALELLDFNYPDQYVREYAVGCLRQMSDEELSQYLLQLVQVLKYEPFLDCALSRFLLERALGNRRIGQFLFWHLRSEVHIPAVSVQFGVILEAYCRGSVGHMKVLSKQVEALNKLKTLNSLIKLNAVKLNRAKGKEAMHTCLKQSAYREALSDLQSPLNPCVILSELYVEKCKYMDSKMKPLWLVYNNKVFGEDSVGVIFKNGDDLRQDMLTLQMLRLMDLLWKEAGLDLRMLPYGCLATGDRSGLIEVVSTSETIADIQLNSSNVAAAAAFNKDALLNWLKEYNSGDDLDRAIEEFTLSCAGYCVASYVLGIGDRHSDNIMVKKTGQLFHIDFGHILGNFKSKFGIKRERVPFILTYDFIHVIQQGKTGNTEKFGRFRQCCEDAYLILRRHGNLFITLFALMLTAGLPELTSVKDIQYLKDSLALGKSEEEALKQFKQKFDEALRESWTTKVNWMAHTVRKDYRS
PI3-kinase p110-alpha/p85-alpha, sequence (P27986 whole entry): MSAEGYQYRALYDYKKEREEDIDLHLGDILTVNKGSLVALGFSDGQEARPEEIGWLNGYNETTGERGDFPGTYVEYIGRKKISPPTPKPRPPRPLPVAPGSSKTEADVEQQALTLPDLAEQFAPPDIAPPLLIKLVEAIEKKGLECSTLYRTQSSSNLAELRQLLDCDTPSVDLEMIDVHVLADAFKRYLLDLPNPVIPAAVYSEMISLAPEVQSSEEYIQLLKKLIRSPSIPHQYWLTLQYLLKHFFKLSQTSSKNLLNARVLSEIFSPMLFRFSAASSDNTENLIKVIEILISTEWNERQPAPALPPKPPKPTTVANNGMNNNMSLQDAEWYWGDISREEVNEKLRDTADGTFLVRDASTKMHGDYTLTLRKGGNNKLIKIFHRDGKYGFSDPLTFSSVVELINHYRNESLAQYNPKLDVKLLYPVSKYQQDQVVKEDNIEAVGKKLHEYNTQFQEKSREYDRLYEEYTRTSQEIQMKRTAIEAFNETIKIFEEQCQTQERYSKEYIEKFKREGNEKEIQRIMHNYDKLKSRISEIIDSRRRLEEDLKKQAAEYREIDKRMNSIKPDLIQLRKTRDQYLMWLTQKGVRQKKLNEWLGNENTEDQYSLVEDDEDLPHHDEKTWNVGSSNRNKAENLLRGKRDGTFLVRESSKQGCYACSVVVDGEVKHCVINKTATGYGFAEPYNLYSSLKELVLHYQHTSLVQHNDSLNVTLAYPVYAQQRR
PI3-kinase p110-alpha/p85-alpha, sequence (P42336 whole entry): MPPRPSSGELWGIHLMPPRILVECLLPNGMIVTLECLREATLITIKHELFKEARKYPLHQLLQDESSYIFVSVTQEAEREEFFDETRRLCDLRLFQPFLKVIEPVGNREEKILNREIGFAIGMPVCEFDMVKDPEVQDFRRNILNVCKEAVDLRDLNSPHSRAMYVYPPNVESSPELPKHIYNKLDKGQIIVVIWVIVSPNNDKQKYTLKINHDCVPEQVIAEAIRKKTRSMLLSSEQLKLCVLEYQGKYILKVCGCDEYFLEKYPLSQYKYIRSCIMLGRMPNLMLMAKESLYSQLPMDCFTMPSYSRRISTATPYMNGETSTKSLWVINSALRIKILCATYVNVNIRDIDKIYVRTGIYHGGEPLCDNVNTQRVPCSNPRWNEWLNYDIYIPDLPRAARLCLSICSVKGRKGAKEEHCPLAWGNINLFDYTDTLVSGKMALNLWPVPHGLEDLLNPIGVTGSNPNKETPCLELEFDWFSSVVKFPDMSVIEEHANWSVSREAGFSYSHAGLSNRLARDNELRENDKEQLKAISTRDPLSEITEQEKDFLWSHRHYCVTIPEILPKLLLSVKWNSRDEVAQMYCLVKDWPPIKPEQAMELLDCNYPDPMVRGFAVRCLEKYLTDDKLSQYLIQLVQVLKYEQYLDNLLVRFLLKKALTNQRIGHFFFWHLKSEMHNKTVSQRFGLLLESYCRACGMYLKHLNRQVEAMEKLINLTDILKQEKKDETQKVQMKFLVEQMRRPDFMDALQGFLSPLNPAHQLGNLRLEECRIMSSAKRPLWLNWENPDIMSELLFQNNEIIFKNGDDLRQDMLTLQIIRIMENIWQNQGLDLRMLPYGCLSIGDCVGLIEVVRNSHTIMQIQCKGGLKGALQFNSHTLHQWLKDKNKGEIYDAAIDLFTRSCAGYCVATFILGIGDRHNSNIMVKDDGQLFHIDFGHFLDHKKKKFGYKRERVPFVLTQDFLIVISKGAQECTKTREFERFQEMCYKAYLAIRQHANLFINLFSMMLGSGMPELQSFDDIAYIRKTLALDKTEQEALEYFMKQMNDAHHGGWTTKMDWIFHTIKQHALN
PI3-kinase p110-delta/p85-alpha, sequence (P27986 whole entry): as the sequence (P27986 whole entry) above
PI3-kinase p110-delta/p85-alpha, sequence (O00329 whole entry): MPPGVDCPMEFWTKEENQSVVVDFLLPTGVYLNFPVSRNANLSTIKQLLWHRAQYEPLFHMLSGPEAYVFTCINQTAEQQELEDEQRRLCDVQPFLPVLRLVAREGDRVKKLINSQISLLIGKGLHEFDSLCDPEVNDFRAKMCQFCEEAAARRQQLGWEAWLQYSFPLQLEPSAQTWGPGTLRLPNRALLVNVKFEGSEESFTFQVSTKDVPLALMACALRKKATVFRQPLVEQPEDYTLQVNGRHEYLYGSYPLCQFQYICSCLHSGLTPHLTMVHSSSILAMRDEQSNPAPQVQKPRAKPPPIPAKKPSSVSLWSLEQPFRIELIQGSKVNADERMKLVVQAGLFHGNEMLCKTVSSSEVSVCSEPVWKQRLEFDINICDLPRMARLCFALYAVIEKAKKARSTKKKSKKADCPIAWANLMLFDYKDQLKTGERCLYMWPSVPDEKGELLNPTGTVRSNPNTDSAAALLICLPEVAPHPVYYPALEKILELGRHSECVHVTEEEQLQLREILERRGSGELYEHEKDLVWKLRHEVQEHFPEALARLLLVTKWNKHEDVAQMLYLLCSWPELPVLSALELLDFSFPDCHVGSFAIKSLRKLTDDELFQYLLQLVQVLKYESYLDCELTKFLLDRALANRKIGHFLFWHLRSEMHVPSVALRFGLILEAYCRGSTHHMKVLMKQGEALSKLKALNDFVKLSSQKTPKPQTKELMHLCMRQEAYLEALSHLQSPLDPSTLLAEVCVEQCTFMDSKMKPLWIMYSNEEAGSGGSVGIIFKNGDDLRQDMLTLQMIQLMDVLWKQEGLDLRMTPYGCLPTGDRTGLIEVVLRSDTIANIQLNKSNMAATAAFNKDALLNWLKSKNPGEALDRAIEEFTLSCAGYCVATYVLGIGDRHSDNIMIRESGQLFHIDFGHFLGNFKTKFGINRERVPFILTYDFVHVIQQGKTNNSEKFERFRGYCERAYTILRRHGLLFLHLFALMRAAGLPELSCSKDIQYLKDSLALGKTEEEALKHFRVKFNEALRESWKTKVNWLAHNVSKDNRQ

What is called IC50 is the concentration needed to halve the response being measured. Take `CC(C)[C@H](Nc1ncnc2nc[nH]c12)c1nc2cccc(F)c2c(=O)n1-c1ccccc1`: the IC50 in assay [1] was 1.82 nM; in assay [2] it was 313 nM; in assay [3], 1670 nM; in assay [4] it was 878 nM. The viability at 20 µM with MOLT-4 came out at 86.2%. The viability at 10 µM with SU-DHL-5 came out at 63.4%. Moreover, the Ratio IC50 in the assay listed under Homo sapiens is 172.

In the case of `O=c1c2c(Cl)cccc2nc([C@@H](Nc2ncnc3nc[nH]c23)C2CC2)n1-c1ccccc1`, the IC50 in assay [1] is 0.6 nM; in assay [2], 10.4 nM; in assay [3] it was 87.6 nM; in assay [4], 205 nM. Also, the viability at 20 µM with MOLT-4 came to 56.5%. Further, in the assay with SU-DHL-5, the viability at 10 µM is 36.7%. In addition, the Ratio IC50 in the assay filed under Homo sapiens was found to be 17.3.

On to `Nc1cccc2nc([C@@H](Nc3ncnc4nc[nH]c34)C3CC3)n(-c3ccccc3)c(=O)c12`, for which the IC50 in assay [1] stood at 1.07 nM; in assay [2], 24.7 nM; in assay [3], 562 nM; in assay [4], 369 nM. For the same molecule, in the assay on MOLT-4, the viability at 20 µM is 65.8%. Moreover, in the assay with SU-DHL-5, the viability at 10 µM was 23.5%. For the same molecule, in the assay listed under Homo sapiens, the Ratio IC50 is 23.1.

For `CC[C@H](Nc1ncnc2nc[nH]c12)c1nc2cccc(N)c2c(=O)n1-c1ccccc1`, the IC50 in assay [1] was found to be 1.3 nM; in assay [2], 24.7 nM; in assay [3], 287 nM; in assay [4] it was 475 nM. Moreover, the viability at 20 µM in the assay with MOLT-4 was found to be 83.6%. Moreover, the viability at 10 µM in the assay on SU-DHL-5 was determined as 45.8%. Moreover, the Ratio IC50 in the assay listed under Homo sapiens turned out to be 19.

For the molecule `C[C@H](Nc1ncnc2nc[nH]c12)c1nc2cccc(F)c2c(=O)n1-c1ccccc1`, the IC50 in assay [1] is 0.5 nM; in assay [2] it was 15.3 nM; in assay [3], 145 nM; in assay [4], 152 nM. Moreover, in the assay on MOLT-4, the viability at 20 µM stood at 63.7%. The viability at 10 µM in the assay with SU-DHL-5 was determined as 46.1%. Moreover, the Ratio IC50 in the assay listed under Homo sapiens is 30.6.

On to `O=c1c2cc(F)ccc2nc([C@@H](Nc2ncnc3nc[nH]c23)C2CC2)n1-c1ccccc1`, for which the concentration for half-maximal inhibition (IC50) amounted to 1.09 nM in assay [1], 29.2 nM in assay [2], 200 nM in assay [3] and 295 nM in assay [4]. In addition, in the assay on MOLT-4, the viability at 20 µM was found to be 68.1%. In the assay on SU-DHL-5, the viability at 10 µM came to 24.4%. Further, the Ratio IC50 in the assay listed under Homo sapiens was 26.8.

Turning to `CCC[C@H](Nc1ncnc2nc[nH]c12)c1nc2cccc(F)c2c(=O)n1-c1ccccc1`, the half-maximal inhibitory concentration (IC50) in assay [1] amounted to 1.08 nM; in assay [2] it was 72.2 nM; in assay [3], 440 nM; in assay [4] it was 385 nM. For the same molecule, the viability at 20 µM with MOLT-4 came out at 60.7%. The viability at 10 µM with SU-DHL-5 was 34.4%. The Ratio IC50 in the assay listed under Homo sapiens is 66.8.

As to `C[C@H](Nc1ncnc2nc[nH]c12)c1nc2cccc(N)c2c(=O)n1-c1ccccc1`, the IC50 in assay [1] stood at 0.4 nM; in assay [2], 7.5 nM; in assay [3], 250 nM; in assay [4], 127 nM. Further, the viability at 20 µM in the assay with MOLT-4 stood at 80.9%. Moreover, the viability at 10 µM in the assay with SU-DHL-5 stood at 36.9%. Further, the Ratio IC50 in the assay listed under Homo sapiens is 18.8.

In the case of `CC(C)[C@H](Nc1ncnc2nc[nH]c12)c1nc2cccc(Cl)c2c(=O)n1-c1ccccc1`, the IC50 in assay [1] was 0.5 nM; in assay [2], 62.5 nM; in assay [3], 1040 nM; in assay [4], 356 nM. Moreover, the viability at 20 µM in the assay on MOLT-4 turned out to be 56.4%. Further, the viability at 10 µM in the assay with SU-DHL-5 was 29.7%. Also, the Ratio IC50 in the assay filed under Homo sapiens is 125.

Turning to `O=c1c2c(F)cccc2nc([C@@H](Nc2ncnc3nc[nH]c23)C2CCC2)n1-c1ccccc1`, the IC50 in assay [1] turned out to be 2.05 nM; in assay [2] it was 155 nM; in assay [3] it was 854 nM; in assay [4] it was 879 nM. The viability at 20 µM in the assay on MOLT-4 is 76.5%. The viability at 10 µM in the assay with SU-DHL-5 turned out to be 43%. Besides, the Ratio IC50 in the assay listed under Homo sapiens is 75.6.

On to `CCC[C@H](Nc1ncnc2nc[nH]c12)c1nc2cccc(C(F)(F)F)c2c(=O)n1-c1ccccc1`, for which the IC50 was 3.23 nM in assay [1], 56.3 nM in assay [2], more than 1000 nM in assay [3] and 326 nM in assay [4]. The viability at 20 µM in the assay on MOLT-4 turned out to be 52.2%. Further, in the assay on SU-DHL-5, the viability at 10 µM came to 36.4%. Besides, the Ratio IC50 in the assay listed under Homo sapiens came out at 17.4.

Regarding `O=c1c2c(Cl)cccc2nc([C@@H](Nc2ncnc3nc[nH]c23)C2CCC2)n1-c1ccccc1`, the IC50 came to 1.7 nM in assay [1], 63.8 nM in assay [2], 470 nM in assay [3] and 490 nM in assay [4]. The viability at 20 µM in the assay with MOLT-4 was 54.7%. Further, the viability at 10 µM in the assay with SU-DHL-5 came to 52.8%. Moreover, the Ratio IC50 in the assay listed under Homo sapiens came out at 37.5.

`CCC[C@H](Nc1ncnc2nc[nH]c12)c1nc2cccc(Cl)c2c(=O)n1-c1ccccc1`: the IC50 was found to be 0.5 nM in assay [1], 18.3 nM in assay [2], 129 nM in assay [3] and 301 nM in assay [4]. Moreover, the viability at 20 µM in the assay with MOLT-4 stood at 24.7%. Further, the viability at 10 µM with SU-DHL-5 worked out at 29.3%. For the same molecule, the Ratio IC50 in the assay listed under Homo sapiens came to 36.6.
